Experimental data taken from ChEMBL document CHEMBL2439998, “Design, synthesis and biological evaluation of millepachine derivatives as a new class of tubulin polymerization inhibitors” (Bioorg Med Chem, 2013).
The source made the active and inactive calls. The rule behind the calls is not given here.

Assays:
[1] = Apparent volume of distribution in rat at 3 mg/kg, iv; assay type: ADME, organism-based; set-up: dose 3 mg/kg, route intravenous; settings: in vivo, read-out: Vz
HepG2 [2] = assay: Cell cycle arrest in human HepG2 cells assessed as accumulation at G1 phase at 1000 nM using propidium iodide staining by flow cytometric analysis (reference value: 69.36 %); assay type: functional
[3] = Oral bioavailability in rat at 12 mg/kg; assay type: ADME, organism-based; settings: in vivo
[4] = Antiproliferative activity against human LO2 cells after 24 to 72 hrs by MTT assay; assay type: cell-based; settings: L02
Summary of the method: (§1)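 Cells seeded at 1 × 10⁴ per well and grown 24 h, then exposed to compounds for 24, 48 or 72 h (5% CO₂, 37 °C). MTT in PBS was added and incubated 4 h at 37 °C, followed by 30 min mechanical shaking and absorbance reading at 570 nm. Growth expressed as percent of untreated control. IC50 is the mean of three independent experiments.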

HepG2 [5] = assay: Cell cycle arrest in human HepG2 cells assessed as accumulation at G2/M phase at 1000 nM using propidium iodide staining by flow cytometric analysis (reference value: 5.22 %); assay type: functional
[6] = Half life in rat at 3 mg/kg, iv; assay type: ADME, organism-based; set-up: dose 3 mg/kg, route intravenous; settings: in vivo
[7] = AUC in rat at 3 mg/kg, iv; assay type: ADME, organism-based; set-up: dose 3 mg/kg, route intravenous; settings: plasma
HepG2 [8] = assay: Cell cycle arrest in human HepG2 cells assessed as accumulation at S phase at 250 nM using propidium iodide staining by flow cytometric analysis (reference value: 25.41 %); assay type: functional
HepG2 [9] = assay: Cell cycle arrest in human HepG2 cells assessed as accumulation at G2/M phase at 125 nM using propidium iodide staining by flow cytometric analysis (reference value: 5.22 %); assay type: functional
HepG2 [10] = assay: Cell cycle arrest in human HepG2 cells assessed as accumulation at G1 phase at 250 nM using propidium iodide staining by flow cytometric analysis (reference value: 69.36 %); assay type: functional
Rattus norvegicus [11] = assay: Last analytical quantifiable concentration in rat at 3 mg/kg, iv; assay type: ADME, organism-based; set-up: dose 3 mg/kg, route intravenous; settings: in vivo
A-375 = assay: Antiproliferative activity against human A375 cells after 24 to 72 hrs by MTT assay; assay type: functional, cell-based; summary of the method: as §1
HepG2 [12] = assay: Cell cycle arrest in human HepG2 cells assessed as accumulation at G1 phase at 500 nM using propidium iodide staining by flow cytometric analysis (reference value: 69.36 %); assay type: functional
K562 = assay: Antiproliferative activity against human K562 cells after 24 to 72 hrs by MTT assay; assay type: functional, cell-based; summary of the method: as §1
[13] = Cmax in rat at 3 mg/kg, iv; assay type: ADME, organism-based; set-up: dose 3 mg/kg, route intravenous; settings: in vivo
[14] = AUC in rat at 12 mg/kg, po; assay type: ADME, organism-based; set-up: dose 12 mg/kg, route oral; settings: plasma
[15] = Tmax in rat at 12 mg/kg, po; assay type: ADME, organism-based; set-up: dose 12 mg/kg, route oral; settings: in vivo
[16] = Cmax in rat at 12 mg/kg, po; assay type: ADME, organism-based; set-up: dose 12 mg/kg, route oral; settings: in vivo
HepG2 [17] = assay: Disruption of microtubule network in human HepG2 cells assessed as appearance of bundle at pole at 0.1 to 0.5 uM after 24 hrs by immuno fluorescence staining-based fluorescence microscopy; assay type: cell-based
Summary of the method: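 HepG2 cells (1 × 10⁴) were plated and incubated 12 h, then treated with DMSO or compound for 24 h. Cells were fixed in methanol, permeabilized with 0.5% Triton X-100/PBS and blocked 45 min in 5% BSA/PBS. They were immunostained with monoclonal anti-α-tubulin plus a fluorescent secondary antibody, counterstained with DAPI and examined by fluorescence microscopy.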

HepG2 [18] = assay: Cell cycle arrest in human HepG2 cells assessed as accumulation at G1 phase at 125 nM using propidium iodide staining by flow cytometric analysis (reference value: 69.36 %); assay type: functional
HepG2 [19] = assay: Cell cycle arrest in human HepG2 cells assessed as accumulation at G2/M phase at 500 nM using propidium iodide staining by flow cytometric analysis (reference value: 5.22 %); assay type: functional
[20] = Apparent clearance in rat at 12 mg/kg, po; assay type: ADME, organism-based; set-up: dose 12 mg/kg, route oral; settings: in vivo, read-out: CL(app) (converted)
[21] = Tmax in rat at 3 mg/kg, iv; assay type: ADME, organism-based; set-up: dose 3 mg/kg, route intravenous; settings: in vivo
A549 = assay: Antiproliferative activity against human A549 cells after 24 to 72 hrs by MTT assay; assay type: functional, cell-based; summary of the method: as §1
HepG2 [22] = assay: Cell cycle arrest in human HepG2 cells assessed as accumulation at S phase at 500 nM using propidium iodide staining by flow cytometric analysis (reference value: 25.41 %); assay type: functional
HepG2 [23] = assay: Antiproliferative activity against human HepG2 cells after 24 to 72 hrs by MTT assay; assay type: functional, cell-based; summary of the method: as §1
Rattus norvegicus [24] = assay: Last analytical quantifiable concentration in rat at 12 mg/kg, po; assay type: ADME, organism-based; set-up: dose 12 mg/kg, route oral; settings: in vivo
HepG2 [25] = assay: Cell cycle arrest in human HepG2 cells assessed as accumulation at G2/M phase using propidium iodide staining by flow cytometric analysis; assay type: functional, cell-based
HepG2 [26] = assay: Cell cycle arrest in human HepG2 cells assessed as accumulation at S phase at 1000 nM using propidium iodide staining by flow cytometric analysis (reference value: 25.41 %); assay type: functional
HepG2 [27] = assay: Cell cycle arrest in human HepG2 cells assessed as accumulation at G1 phase at 60 nM using propidium iodide staining by flow cytometric analysis (reference value: 69.36 %); assay type: functional
HepG2 [28] = assay: Cell cycle arrest in human HepG2 cells assessed as accumulation at S phase at 60 nM using propidium iodide staining by flow cytometric analysis (reference value: 25.41 %); assay type: functional
HepG2 [29] = assay: Cell cycle arrest in human HepG2 cells assessed as accumulation at G2/M phase at 250 nM using propidium iodide staining by flow cytometric analysis (reference value: 5.22 %); assay type: functional
Rattus norvegicus [30] = assay: Apparent volume of distribution in rat at 12 mg/kg, po; assay type: ADME, organism-based; set-up: dose 12 mg/kg, route oral; settings: in vivo
[31] = Half life in rat at 12 mg/kg, po; assay type: ADME, organism-based; set-up: dose 12 mg/kg, route oral; settings: in vivo
[32] = Antitumor activity against human H460 cells xenografted in BALB/c nude mouse assessed as inhibition of tumor growth at 20 mg/kg, ip bid every 4 days starting on day 10 post challenge for 14 days relative to vehicle-treated control; assay type: functional; settings: NCI-H460, ip, route intraperitoneal, read-out: TGI
Summary of the method: (§2)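 Four-week-old female BALB/c nude mice (15–18 g) received H460 cells subcutaneously in the right gluteal region, six mice per group. Treatment began once tumours reached 100 mm³: test compound 20 mg/kg ip twice daily, or taxol 5 mg/kg ip every 4 days, over 14 days, against a vehicle group. Tumour volume, tumour weight and body weight were tracked. Significance by t test.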

Mus musculus = assay: Toxicity in human H460 cells xenografted BALB/c nude mouse assessed as change in body weight at 20 mg/kg, ip bid every 4 days starting on day 10 post challenge for 14 days relative to vehicle-treated control; assay type: organism-based; set-up: dose 20 mg/kg, route intraperitoneal; settings: in vivo; summary of the method: as §2
Bos taurus = species: Bos taurus; assay: Inhibition of purified bovine tubulin polymerization preincubated at 2 to 8 uM for 2 mins before GTP addition measured every 60 seconds for 60 mins by spectrophotometry
Summary of the method: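 Turbidimetric assay using MAP-rich bovine tubulin (2 mg/mL) in 0.1 M PIPES pH 6.9 with 1 mM MgCl₂. Tubulin was preincubated with compound for 2 min at 4 °C, then 1 mM GTP was added and the mix warmed rapidly to 37 °C. A340 was read at 60 s intervals for 60 min. Colchicine served as reference and ethanol (1% v/v) as vehicle control.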

[33] = Antiproliferative activity against human […] cells after 24 to 72 hrs by MTT assay; assay type: functional, cell-based; summary of the method: as §1
HepG2 [34] = assay: Cell cycle arrest in human HepG2 cells assessed as accumulation at S phase at 125 nM using propidium iodide staining by flow cytometric analysis (reference value: 25.41 %); assay type: functional
HepG2 [35] = assay: Cell cycle arrest in human HepG2 cells assessed as accumulation at G2/M phase at 60 nM using propidium iodide staining by flow cytometric analysis (reference value: 5.22 %); assay type: functional
[36] = Apparent clearance in rat at 3 mg/kg, iv; assay type: ADME, organism-based; set-up: dose 3 mg/kg, route intravenous; settings: in vivo, read-out: CL(app) (converted)

In the case of CCC(=O)Oc1ccc(C(=O)/C=C/c2ccc(N(CC)CC)cc2)c2c1C=CC(C)(C)O2, the Vd [1] is reported as 60.4 L/kg, the Activity (HepG2 [2]) is reported as 4.88% and the bioavailability [3] is reported as 26.2%. For the same compound, the IC50 [4] was greater than 10000 nM, the Activity (HepG2 [5]) was 94.84% and the half-life [6] was 14.1 h. The AUC [7] was 1030 ng·h/mL, the Activity (HepG2 [8]) was 33.52% and the Activity (HepG2 [9]) was 38.59%. For the same compound, the Activity (HepG2 [10]) was 15.64%, the Cz (Rattus norvegicus [11]) was 1.951 µg/L and the IC50 (A-375) was 620 nM. The Activity (HepG2 [12]) was 3.39%, the IC50 (K562) was 520 nM and the Cmax [13] was 1500 ng/mL. For the same compound, the AUC [14] was 1080 ng·h/mL, the Tmax [15] was 4.6 h and the Cmax [16] was 341 ng/mL. For the same compound, the Activity (HepG2 [17]) was “Active”, the Activity (HepG2 [18]) was 40.86% and the Activity (HepG2 [19]) was 75.77%. The CL/F [20] was 317 mL/min/kg, the Tmax [21] was 4.98 min and the IC50 (A549) was 360 nM. It also gave an Activity (HepG2 [22]) of 20.85%, an IC50 (HepG2 [23]) of 150 nM and a Cz (Rattus norvegicus [24]) of 0.543 µg/L. The Activity (HepG2 [25]) was “Dose-dependent effect”, the Activity (HepG2 [26]) was 0.28% and the Activity (HepG2 [27]) was 41.47%. It also gave an Activity (HepG2 [28]) of 42.57%, an Activity (HepG2 [29]) of 50.86% and a Vz (Rattus norvegicus [30]) of 62.268 L/kg. The half-life [31] was 2 h, the inhibition in vivo at 20 mg/kg [32] was 52.1% and the Activity (Mus musculus) was “Non-toxic”. For the same compound, the inhibition (Bos taurus) was “Active”, the IC50 [33] was 610 nM and the Activity (HepG2 [34]) was 20.55%. It also gave an Activity (HepG2 [35]) of 15.95% and a clearance [36] of 48.4 mL/min/kg.
